Screening data (PubChem)
TCR-CD3 inh: human TCR-CD3 binding inhibition; TAMRA-labeled TCR probe fluorescence, biochemical; inhibition, % at 9.4 µM; 360,000 compounds, 0.37% hits; in the data active means inhibition above about 19%;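 further: recombinant mutant TCR 2C K166C tagged with TAMRA read by polarization; 0% = receptor in buffer alone and 100% = receptor with positive control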
MLLE-PAM2 inh: inhibitors of microRNA-mediated deadenylation, human PABP1 MLLE binding; inhibition, % at 20 µM; 360,000 compounds, 0.36% hits; AID 588489; GST-MLLE / FITC-PAM2 fluorescence polarization; P11940; in the data active means inhibition above about 35%, passing the limit was not always enough;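 further: plate controls were DMSO wells with GST-MLLE for no effect and wells lacking GST-MLLE protein for full effect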
Target sequence (P11940 whole entry, looked up): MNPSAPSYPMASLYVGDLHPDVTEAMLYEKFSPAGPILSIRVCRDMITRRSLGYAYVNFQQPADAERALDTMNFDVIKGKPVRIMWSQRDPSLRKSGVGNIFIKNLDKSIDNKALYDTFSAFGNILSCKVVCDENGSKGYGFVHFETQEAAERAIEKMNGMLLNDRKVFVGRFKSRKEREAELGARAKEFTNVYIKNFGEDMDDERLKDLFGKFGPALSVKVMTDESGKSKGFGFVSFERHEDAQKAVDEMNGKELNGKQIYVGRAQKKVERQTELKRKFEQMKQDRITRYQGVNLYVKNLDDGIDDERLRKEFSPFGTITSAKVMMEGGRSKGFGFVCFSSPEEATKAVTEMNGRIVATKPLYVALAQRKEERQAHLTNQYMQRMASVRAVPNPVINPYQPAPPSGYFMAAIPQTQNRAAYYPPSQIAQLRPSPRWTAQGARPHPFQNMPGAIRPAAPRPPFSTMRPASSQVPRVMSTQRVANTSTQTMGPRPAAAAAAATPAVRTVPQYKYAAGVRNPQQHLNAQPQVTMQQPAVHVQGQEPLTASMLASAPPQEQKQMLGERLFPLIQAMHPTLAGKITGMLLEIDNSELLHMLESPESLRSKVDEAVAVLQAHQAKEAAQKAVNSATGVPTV
PABP polyA inh: blocks human PABP binding to poly(A) RNA; fluorescence polarization; AID 2014; 290,000 compounds, 1% hits; calls only at 35 µM; P11940;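 further: calls also rest on retests at 20 µM and on dose response follow-up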
eIF4H inh: inhibitors of RNA binding by human eIF4H; Q15056; eIF4H fluorescence polarization binding assay; inhibition, % at 35 µM; 290,000 compounds, 0.94% hits; AID 2012;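 further: calls also rest on retests at 20 µM and on dose response follow-up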
RBBP9 inhibitor: human RBBP9 hydrolase inhibition; O75884; recombinant RBBP9, FP-Rh probe fluorescence polarization; 220,000 compounds, 0.2% hits; inhibition, % at 7.94 µM;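 active means inhibition above the campaign mean of all tested compounds plus 3 SD, cut at about 14% in these data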;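 further: plate controls were DMSO wells with RBBP9 for no effect and wells lacking RBBP9 protein for full effect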
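system = RBBP9 protein | input = RBBP9 at 2.5 µM in dispensed solution, before mixing | measured by = fluorescence polarization (mP), excitation 525 nm, emission 598 nm | incubation = enzyme-compound preincubation 30 min, then probe labeling 45 min, 25 °C | buffer or medium = Tris-NaCl-Pluronic buffer, pH 8.0 | compound = single dose 7.94 µM | also added = FP-Rh probe, 375 nM dispensing solution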
* = called active by the depositor; i = inactive; ? = inconclusive; · = not tested or not shown; + = active, no number. A selection: hits, their analogues and other compounds. The true share with any hit is near 1.6%. Unless noted, how the calls were made is not given here.

SMILES	TCR-CD3 inh	MLLE-PAM2 inh	PABP polyA inh	eIF4H inh	RBBP9 inhibitor
CC(C)CNc1cccc2c1S(=O)(=O)N[C@@H](Cc1ccccc1)CO2	4	·	·	·	·
CN(C)c1ccc(-c2nnc(-c3ccc(S(=O)(=O)C(F)F)cc3)o2)cc1	9	-63	+	68*	-5
Cn1cc(CC(=O)Nc2ccc(Oc3cccnc3)cc2)c2ccccc21	2	·	·	·	·
N#CCCN(C(=S)NC(=O)c1ccco1)c1ccccc1F	-1	47*	i	1	-7
CC(=O)c1ccc(NC(=O)C(C)OC(=O)COc2ccc(C#N)cc2)cc1 (stereo not given)	5	5	+	+	5
O=C(C1=C[C@@H]2[C@H]3C(=O)N(c4ccccc4Cl)C(=O)[C@H]3[C@@H](C(=O)c3ccc(Cl)cc3)N2C=C1)c1ccccc1	·	·	i	52*	-2
C[C@H](O)[C@@H]1C(=O)N2CCc3c([nH]c4c(-c5ccc6c(c5)OCO6)cccc34)[C@@H]2C[C@@H]1N(C)C(=O)Nc1ccccc1	3	·	·	·	·
COc1cc(NS(=O)(=O)c2ccc(NC(=S)NC(=O)c3sc4cc(F)ccc4c3Cl)cc2)nc(OC)n1	-1	41*	i	2	-3
COc1ccc2c3c(cccc13)NN=C2C	·	·	·	·	15*
O=C(C1CCN(C2CCN(C/C=C/c3ccccc3)CC2)CC1)N1CCOCC1	-1	-8	+	56*	-1
CCOc1ccccc1N(CC(=O)NCCSc1ccccn1)S(=O)(=O)c1ccc(C)cc1	4	6	+	86*	·
O=C(CSc1nnc(-c2ccccc2)c(-c2ccccc2)n1)NCc1ccco1	4	10	i	3	0
O=C(NCC1CCCO1)c1cc(-c2ccco2)nc2ccccc12 (stereo not given)	3	13	+	82*	0
O=Cc1ccc(O)c(O)c1	-7	-2	i	-6	-8
CSCCC(C(=O)Nc1c(C)cccc1C)n1c(-c2cnc(C)cn2)nc2ccccc21 (stereo not given)	-4	·	·	·	·
O=C(NC1CCCCCC1)C(=S)N1CCOCC1	2	44*	i	6	3
CCN(CC)c1ccc(-c2c(C#N)c(N)nc(OC)c2C#N)cc1	2	-8	+	60*	-1
C=CCCC1CN(Cc2ccc(OC)cc2)S(=O)(=O)c2c(NCc3cc(OC)c(OC)c(OC)c3)cccc2O1 (stereo not given)	0	·	·	·	·
O=C(Nc1ccccc1)c1ccc(-n2cnnn2)cc1	9	-27	i	-8	·
CC(C)CCCCCCCCc1cccc(O)c1C(=O)O	1	·	·	·	·
O=C(CCc1ccc(S(=O)(=O)N2CCOCC2)cc1)N/N=C/c1ccc(F)cc1F	8	0	i	-6	-7
COc1ccc(-c2nnn3c2C2c4cc(-c5cccc(F)c5)ccc4CCN2C(=O)C3)cc1 (stereo not given)	3	·	·	·	·
COc1ccccc1C(=O)Nc1ncc2c(n1)CC(c1ccco1)CC2=O (stereo not given)	6	7	+	74*	5
C[C@@H]1ON(C)[C@H]2C[C@H]3c4[nH]c5c(-c6cccc(Cl)c6)cccc5c4CCN3C(=O)[C@@H]12	-3	·	·	·	·
COCCNC(=S)N(c1ccccc1)C(C)C	4	-13	i	2.5*	0
SMILES	TCR-CD3 inh	MLLE-PAM2 inh	PABP polyA inh	eIF4H inh	RBBP9 inhibitor
O=C(NCc1ccc(/C=c2\sc3n(c2=O)CCN=3)o1)C(=O)Nc1ccccc1	·	·	i	82*	-8
CCc1c(-c2ccc(F)cc2)ncn1CCc1ccccc1OC	1	·	·	·	·
O=C1/C(=C\c2ccco2)SC(=S)N1c1ccc(O)cc1	-5	25	i	81*	2
C=CCNC(=S)NS(=O)(=O)c1cccs1	4	44*	i	-4	-4
O=C(CN(Cc1ccccc1)C(=O)CSc1nnc(COc2ccccc2)o1)NC1CCCC1	3	25	i	4	-11
CCOC(=O)c1sc(NC(=O)/C=C/c2ccccc2)nc1C	1	26	i	11*	1
COC(=O)C1=C(C)N(C)C(=NCc2cccc(C(F)(F)F)c2)NC1c1ccc(Cl)cc1 (stereo not given)	6	·	·	·	·
CN(Cc1ccc2c(c1)CCCN2C)C(=O)[C@@H](Cc1ccccc1)NC(=O)[C@H]1O[C@@H](n2ccc(=O)[nH]c2=O)[C@H](O)[C@@H]1O	5	·	·	·	·
CC1(C)S[C@@H]2[C@H](NC(=O)[C@H](N)c3ccccc3)C(=O)N2[C@H]1C(=O)O	8	3	+	63	-6
CCc1cc(=O)oc2cc(C)c(CN3CCCC(C)C3)c(O)c12 (stereo not given)	0	5	+	63*	14
O=C(NNS(=O)(=O)c1ccc([N+](=O)[O-])cc1)c1ccccc1	5	-6	·	·	·
CCCNC(=O)c1ccc(CN2CCc3ccccc3C2)cc1	-5	-5	i	60	0
COC(=O)C1=C(C)N(Cc2cccc(C(F)(F)F)c2)C(=NCc2ccc(C(F)(F)F)cc2)NC1c1cccc(C(F)(F)F)c1 (stereo not given)	9	·	·	·	·
COc1ccc(S(=O)(=O)C(C#N)c2nc3ccccc3nc2N2CCCCC2)cc1 (stereo not given)	-2	52	+	97*	-6
CCOC(=O)C1=C(C)NC(=S)N(C(C)=O)C1c1ccc(Cl)cc1 (stereo not given)	-1	-127	i	-4	-13
O=[N+]([O-])c1ccc(N/N=C\c2ccccc2OCc2ccccc2)cc1	4	-113	+	23*	-1
O=C(CSc1nnc2c(n1)[nH]c1ccccc12)NCc1ccco1	9	43*	i	26	-10
COC(=O)C1=C(C)N(CC(C)C)C(=S)NC1c1cccc(F)c1 (stereo not given)	-4	·	·	·	·
CC(C)(C)c1cc(-c2csc(Nc3ccccc3)[n+]2Cc2ccc(C(=O)O)cc2)cc(C(C)(C)C)c1O	·	-10	+	52*	-8
Cc1nc(NC(=S)Nc2ccccc2)sc1C	0	37*	i	-4	-2
Cc1sc2ncnc(SCc3ccc(C(=O)O)cc3)c2c1C	7	16	i	-5	-1
CCOc1ccc2nc(SCC(=O)c3ccc(Cl)s3)sc2c1	-6	-69	+	55*	-15
COc1ccc(-c2cc(C(=O)N3CCCCCC3)c3ccccc3n2)c(OC)c1	-3	19	+	84*	·
C=C(C)CN(CC)c1nc(N)c(C#N)c(CC#N)c1C#N	-10	5	+	84*	-6
O=C(NC(=S)Nc1cccnc1)c1cccs1	-4	39*	i	4	-10
COC(=O)[C@]12C[C@H](CC(=O)NCc3ccc(C)o3)C(=O)N(CCC3=CCCCC3)C1=C[C@H](COCc1ccccc1)O[C@@H]2C	-2	·	·	·	·
COCCN1C(=O)[C@H]2C[C@@]13O[C@H](C1CCCCC1)N=C3CC1c3ccccc3C[C@@]12C (stereo not given in full)	-3	·	·	·	·
